HSF1 inh = HSF1 inhibition; activity change, negative = inhibition, % at 7.5 µM (by protocol); NIH3T3-HGL HSE-luciferase, MG132-induced, luminescence 8 h; hits give low values; 300,000 compounds, 0.77% hits;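 active = more than half of replicate wells show activity change below -50%, luminescence cut by over half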;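 note: luciferase reports HSF-1 transcriptional activity via heat shock element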
HSF-1 act = increases HSF-1 driven luciferase reporter signal | NIH3T3-HGL HSF-1 luciferase reporter, MG132, 8 h; 100% = twice DMSO control signal | activation, % at 9 µM | 300,000 compounds, 1.7% hits | AID 504408;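 active = mean replicate activation of at least 50% with a set share of replicates each reaching 50%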
HCV core dimer = HCV core protein dimerization inhibition. 300,000 compounds, 0.33% hits. TR-FRET GST/Flag-core106 dimerization, 1536-well. AID 1899. inhibition, % at 5 µM;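 active = inhibition above the mean of all tested compounds plus 3 SD, set per screening campaign, cut at about 45% in these data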
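Assay system: Tagged HCV core106 pair (GST and Flag) | Buffer or medium: KF-containing HEPES buffer, pH 7.45, DTT, CHAPS, BSA | Also added: Eu donor and XL665 acceptor anti-tag antibodies | Dosing: One concentration, 5 µM, in 0.5% DMSO | Timing: 4 h at 22.5 °C | Technique: TR-FRET 671 and 617 nm emission | Repeats: Singlicate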
ALR H2O2 inh = blocks human ALR sulfhydryl oxidase activity | 290,000 compounds, 3.8% hits | inhibition, % (no concentration beside the values) | purified ALR, DTT oxidation, H2O2 HRP-luminol luminescence | P55789 | AID 485317;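 active = mean replicate inhibition above about 79%, with every replicate also reaching it, limit read from the data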
PHOSPHO1 inh = inhibitors of human PHOSPHO1 phosphatase; Q8TCT1; recombinant PHOSPHO1, absorbance phosphatase assay; inhibition, % at 13.3 µM; 290,000 compounds, 1.1% hits; AID 1565; in the data active = inhibition above about 60%
Target sequence (Q8TCT1 whole entry, looked up): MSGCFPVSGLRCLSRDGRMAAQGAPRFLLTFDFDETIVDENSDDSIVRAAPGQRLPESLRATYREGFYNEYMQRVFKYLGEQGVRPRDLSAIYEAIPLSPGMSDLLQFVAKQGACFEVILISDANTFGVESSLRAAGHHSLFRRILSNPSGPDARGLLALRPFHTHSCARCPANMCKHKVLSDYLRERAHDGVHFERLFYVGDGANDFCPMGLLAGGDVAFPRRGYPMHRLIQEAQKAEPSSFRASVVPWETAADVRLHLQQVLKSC
AI-2 QS mod = modulators of Vibrio harveyi AI-2 quorum sensing system; 300,000 compounds, 0.4% hits; AID 2094; activity change, % at 7.5 µM; Vibrio harveyi JMH597 AI-2 luminescence/OD600 ratio, 9 h; hits give low values; strain lacks LuxN and CqsS sensors; 0 = neutral-control median; in the data active = activity change below about -75%, passing the limit was not always enough;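 note: luminescence divided by OD600 gain over 9 h not by final OD600 alone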
Of the large screens only hits and unclear results are named; the others gave an inactive call. Shown are actives, neighbours in structure and some others; about 6.8% of the full set was active somewhere.

O=C(CN1CCN(c2ccccc2F)CC1)c1ccc(O)c(O)c1	ALR H2O2 inh 99 (no result: HCV core dimer)
CCOC(=O)c1c(OCC)[nH]c2c1cc(O)c1ccccc12	ALR H2O2 inh 99, PHOSPHO1 inh 67
N#Cc1nc(-c2ccc(F)cc2)oc1NCc1ccco1	none
CN1CC=C2C(C#N)=C(N)C(C#N)(C#N)[C@H](c3ccoc3)[C@H]2C1	none
CCOc1ccc2nc(SCC(=O)c3ccc(Cl)s3)sc2c1	PHOSPHO1 inh 62
CN(C)c1ccc(/C=N/OC(=O)Nc2ccccc2)cc1	HSF-1 act inconclusive, ALR H2O2 inh 84
c1ccc(N2CCN(c3nc(NCc4ccco4)c4ccccc4n3)CC2)cc1	none
CCOC(=O)c1cnc(COc2ccc(OC)cc2)[nH]c1=O	none
O=C(Cn1cnc2c(NC(=O)OCc3ccccc3)ncnc21)NCc1ccccn1	none (no result: HSF1 inh, HSF-1 act, HCV core dimer, PHOSPHO1 inh, AI-2 QS mod)
COc1cccc(N/C(SCc2cccc([N+](=O)[O-])c2)=C(/C#N)C(=O)NCc2cccs2)c1	HSF-1 act 75
C/C(=N/NC(=O)c1ccccn1)c1ccc(O)cc1	ALR H2O2 inh 99
CCCCn1c(N)c(N(CC(C)C)C(=O)C2CCN(S(=O)(=O)c3ccc(Cl)cc3)CC2)c(=O)[nH]c1=O	none (no result: PHOSPHO1 inh)
CC(/C=N/n1c(-c2cccnc2)n[nH]c1=S)=C\c1ccco1	none
COCC(C)NC(=O)CCS(=O)(=O)c1nc(-c2ccc(OC)cc2)cc(C(F)(F)F)n1 (configuration not stated)	HSF-1 act 238, ALR H2O2 inh 97
CC(C)n1c(NCc2ccccc2O)nc2ccccc21	ALR H2O2 inh 98 (no result: PHOSPHO1 inh)
CC(C)C(NS(=O)(=O)c1ccc2c(c1)C(C)(C)C(=O)N2C)C(=O)NCc1ccccc1Cl (configuration not stated)	none
Cc1ccc2c(CN3CCC(C)CC3)cc(=O)oc2c1C	HSF-1 act 54.1 (no result: HCV core dimer)
CCCCn1c(=O)[nH]c(=O)c2c1nc(-c1ccc(C)c([N+](=O)[O-])c1)n2CC	ALR H2O2 inh 96
COc1ccccc1/C=C/C=N/n1c(-c2ccccc2)n[nH]c1=S	PHOSPHO1 inh 99
CCN(CC(=O)Nc1ccc(NC(C)=O)cc1)CC(=O)Nc1cc(C)on1	none (no result: HSF1 inh, HSF-1 act, HCV core dimer, PHOSPHO1 inh, AI-2 QS mod)
C/C(=N/NS(=O)(=O)c1ccc(Br)cc1)c1ccc(NC(=O)c2ccc(C)o2)cc1	PHOSPHO1 inh 74.3
COc1ccc(/C=C(\C#N)C(=O)NCC(c2ccc(F)cc2)N2CCOCC2)cc1 (configuration not stated)	none
COc1ccc(Nc2nc(N)nc(CSc3nc(C)cc(C)n3)n2)cc1	HSF1 inh -89, PHOSPHO1 inh 60
O=C(OCC(=O)N1CCOCC1)c1ccc(Cl)cc1[N+](=O)[O-]	AI-2 QS mod -79 (no result: ALR H2O2 inh)
Cc1ccc(C(CC(=O)N2CCCC2)c2ccccc2)c(O)c1 (configuration not stated)	none (no result: HCV core dimer)
CCOC(=O)C(Sc1nn(C)c(=S)s1)C(C)=O (configuration not stated)	ALR H2O2 inh 93.8, PHOSPHO1 inh 96.9
NC(=O)c1nsc(C(=O)N(c2ccc(F)cc2)C(C(=O)NCC2CCCO2)c2c[nH]c3ccccc23)c1N (configuration not stated)	none
CC(=O)Oc1cccc(C(=O)Nc2ccc3c(c2)C(=O)N(CC2CCCO2)C3=O)c1 (configuration not stated)	HSF-1 act 72 (no result: HCV core dimer)
CN(C)c1ccc(NC(=O)CCN2CCN(c3ccccn3)CC2)cc1	ALR H2O2 inh 99
CCOc1ccc(NC(=O)CCN2CCN(c3ccccc3)CC2)cc1	none
O=C(NCc1cccnc1)c1ccc([N+](=O)[O-])o1	HSF-1 act 70, AI-2 QS mod -109
CC/C=C\C/C=C\C/C=C\CCCCCCCC(=O)O	none (no result: HSF1 inh, HSF-1 act, PHOSPHO1 inh, AI-2 QS mod)
Cn1c(N)c(C(=O)CSc2nnc(C3CC3)n2Cc2ccccc2)c(=O)n(C)c1=O	none (no result: HSF1 inh, HSF-1 act, HCV core dimer, PHOSPHO1 inh, AI-2 QS mod)
O=S(=O)(NCc1ccccc1Cl)c1ccc(-n2cnnn2)cc1	none
CN1CCc2c(sc3nc(SCC(=O)N4CCOCC4)n(-c4ccc(Cl)cc4)c(=O)c23)C1	ALR H2O2 inh 98
CCCCSc1ncc(C(=O)OCC)c(N)n1	HSF-1 act 64
O=C(Cc1ccc(Br)cc1)Nc1ccc(S(=O)(=O)Nc2ncccn2)cc1	AI-2 QS mod inconclusive
CCN(CC)CCn1c2c(c(SCC(=O)Nc3cccc(C(C)=O)c3)nc1=O)CCCC2	none (no result: HCV core dimer, ALR H2O2 inh, PHOSPHO1 inh)
COc1cc(-c2nn3c(-c4ccccc4)nnc3s2)cc(OC)c1OC	none (no result: HSF1 inh, HSF-1 act)
